Reference: ChEMBL document CHEMBL1123591, “Synthetic analogues of tetrahydrobiopterin with cofactor activity for aromatic amino acid hydroxylases” (1987)

These molecules were tested against T1, Phenylalanine-4-hydroxylase (Rattus norvegicus) (UniProt P04176) (assay: Tested in isolated enzyme assay for its cofactor activity against phenylalanine hydroxylase (iisolated from rat liver) expressed as relative velocity).
T1 sequence (whole entry): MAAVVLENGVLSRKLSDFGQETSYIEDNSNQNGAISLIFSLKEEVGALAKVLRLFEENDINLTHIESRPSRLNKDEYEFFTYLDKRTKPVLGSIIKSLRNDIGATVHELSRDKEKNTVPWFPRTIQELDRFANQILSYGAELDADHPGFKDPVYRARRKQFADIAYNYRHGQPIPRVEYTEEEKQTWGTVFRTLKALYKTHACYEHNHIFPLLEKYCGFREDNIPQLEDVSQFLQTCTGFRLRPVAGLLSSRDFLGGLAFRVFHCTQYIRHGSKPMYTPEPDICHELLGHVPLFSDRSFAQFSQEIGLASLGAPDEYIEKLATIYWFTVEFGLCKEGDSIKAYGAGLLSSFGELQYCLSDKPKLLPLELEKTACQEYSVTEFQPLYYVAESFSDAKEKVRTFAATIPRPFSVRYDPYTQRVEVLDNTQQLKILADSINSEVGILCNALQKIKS
Procedure, shortened: (§1)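 Phenylalanine hydroxylase was isolated from rat liver and purified on phenyl-Sepharose. Tyrosine formed was quantified by liquid chromatography with fluorescence detection, and velocities were expressed relative to tetrahydrobiopterin.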
Molecule `CC1CNc2nc(N)[nH]c(=O)c2N1` (configuration not stated) has a Relative velocity of 238%. In the case of `CC(O)C(O)C1CNc2nc(N)nc(O)c2N1` (configuration not stated), the Relative velocity is reported as 100%. In the case of `COCC1CNc2nc(N)nc(O)c2N1` (configuration not stated), the Relative velocity is reported as 138%. Molecule `CCOCC1CNc2nc(N)nc(O)c2N1` (configuration not stated) has a Relative velocity of 155%.

Each molecule was assayed against T1, Phenylalanine-4-hydroxylase (Rattus norvegicus) (assay: Tested in isolated enzyme assay for its cofactor activity against phenylalanine hydroxylase (isolated from rat liver) expressed as relative velocity).
Procedure, shortened: as §1
`CCCCOCC1CNc2nc(N)nc(O)c2N1` (configuration not stated) gave a Relative velocity of 22%. `CCCOCC1CNc2nc(N)nc(O)c2N1` (configuration not stated) gave a Relative velocity of 32%. `CC(C)(C)OCC1CNc2nc(N)nc(O)c2N1` (configuration not stated) gave a Relative velocity of 4%. Work on `CC1(C)CNc2nc(N)nc(O)c2N1` yielded a Relative velocity of 39%. `CC(C)OCC1CNc2nc(N)nc(O)c2N1` (configuration not stated) gave a Relative velocity of 15%. `COCCOCC1CNc2nc(N)nc(O)c2N1` (configuration not stated) gave a Relative velocity of 36%. `CCCCCCCCOCC1CNc2nc(N)nc(O)c2N1` (configuration not stated) gave a Relative velocity of 3%.

What follows are molecules tested against T2, Tryptophan 5-hydroxylase 1 (Rattus norvegicus) (UniProt P09810) (assay: Tested in isolated enzyme assay for its cofactor activity against tryptophan hydroxylase (isolated from rat brain stem) expressed as relative velocity).
T2 sequence (whole entry): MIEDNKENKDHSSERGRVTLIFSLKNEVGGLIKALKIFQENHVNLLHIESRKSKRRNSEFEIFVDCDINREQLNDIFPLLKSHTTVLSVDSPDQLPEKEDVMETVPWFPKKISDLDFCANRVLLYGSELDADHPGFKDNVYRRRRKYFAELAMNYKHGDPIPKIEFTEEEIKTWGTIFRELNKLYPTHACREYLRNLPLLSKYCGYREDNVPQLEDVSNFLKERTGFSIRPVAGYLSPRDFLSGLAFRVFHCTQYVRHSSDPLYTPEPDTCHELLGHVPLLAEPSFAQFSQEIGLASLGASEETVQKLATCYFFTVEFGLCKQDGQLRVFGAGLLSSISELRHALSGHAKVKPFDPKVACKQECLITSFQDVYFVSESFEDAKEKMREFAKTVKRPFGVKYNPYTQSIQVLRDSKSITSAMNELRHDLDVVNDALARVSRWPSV
Procedure, shortened: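 The tryptophan hydroxylase source was a desalted 40000g supernatant of rat brain stem, with velocities expressed relative to tetrahydrobiopterin.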
`CCCCOCC1CNc2nc(N)nc(O)c2N1` (configuration not stated) showed a Relative velocity of 52%. In the case of `CC1CNc2nc(N)[nH]c(=O)c2N1` (configuration not stated), the Relative velocity is reported as 154%. With `CCCOCC1CNc2nc(N)nc(O)c2N1` (configuration not stated) the Relative velocity was 54%. `CC(O)C(O)C1CNc2nc(N)nc(O)c2N1` (configuration not stated) showed a Relative velocity of 100%. `CC1(C)CNc2nc(N)nc(O)c2N1` showed a Relative velocity of 40%. In the case of `CC(C)OCC1CNc2nc(N)nc(O)c2N1` (configuration not stated), the Relative velocity is reported as 44%. Work on `CCCCCCCCOCC1CNc2nc(N)nc(O)c2N1` (configuration not stated) yielded a Relative velocity of 32%. In the case of `COCC1CNc2nc(N)nc(O)c2N1` (configuration not stated), the Relative velocity is reported as 65%. For `CCOCC1CNc2nc(N)nc(O)c2N1` (configuration not stated), the Relative velocity was 85%.

What follows are molecules tested against T3, Tyrosine 3-monooxygenase (Bos taurus) (UniProt P17289) (assay: Cofactor activity in bovine adrenal medulla tyrosine hydroxylase assay as relative velocity).
T3 sequence (whole entry): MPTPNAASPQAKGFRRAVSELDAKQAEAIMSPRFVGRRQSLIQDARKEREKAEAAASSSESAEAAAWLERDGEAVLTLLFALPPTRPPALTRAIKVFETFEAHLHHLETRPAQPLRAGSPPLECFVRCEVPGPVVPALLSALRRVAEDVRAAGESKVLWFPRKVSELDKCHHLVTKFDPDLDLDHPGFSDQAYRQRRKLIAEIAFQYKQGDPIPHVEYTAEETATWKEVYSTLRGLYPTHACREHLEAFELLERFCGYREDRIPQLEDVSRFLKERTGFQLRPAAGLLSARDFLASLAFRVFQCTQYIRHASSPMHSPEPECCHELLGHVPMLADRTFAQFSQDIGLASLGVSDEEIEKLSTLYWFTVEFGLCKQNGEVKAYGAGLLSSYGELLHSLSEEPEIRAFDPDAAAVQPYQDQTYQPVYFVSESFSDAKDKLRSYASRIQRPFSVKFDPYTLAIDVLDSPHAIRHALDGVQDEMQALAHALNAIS
Procedure, shortened: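 Tyrosine hydroxylase was purified from bovine adrenal medulla by partial trypsin digestion, giving a model of the high-affinity form, then ammonium sulfate fractionation. Activity was measured as release of ³H₂O from L-(3,5-³H)tyrosine, with velocities expressed relative to tetrahydrobiopterin.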
`CCCCOCC1CNc2nc(N)nc(O)c2N1` (configuration not stated) was tested, and the Relative velocity was 135%. In the case of `CC1CNc2nc(N)[nH]c(=O)c2N1` (configuration not stated), the Relative velocity is reported as 154%. With `CCCOCC1CNc2nc(N)nc(O)c2N1` (configuration not stated) the Relative velocity was 92%. `CC(C)(C)OCC1CNc2nc(N)nc(O)c2N1` (configuration not stated) gave a Relative velocity of 130%. For `CC(C)COCC1CNc2nc(N)nc(O)c2N1` (configuration not stated), the Relative velocity was 110%. With `CC(O)C(O)C1CNc2nc(N)nc(O)c2N1` (configuration not stated) the Relative velocity was 100%. Work on `CC1(C)CNc2nc(N)nc(O)c2N1` yielded a Relative velocity of 119%. In the case of `CC(C)OCC1CNc2nc(N)nc(O)c2N1` (configuration not stated), the Relative velocity is reported as 137%. `COCCOCC1CNc2nc(N)nc(O)c2N1` (configuration not stated) gave a Relative velocity of 131%. `CCCCCOCC1CNc2nc(N)nc(O)c2N1` (configuration not stated) showed a Relative velocity of 85%. `CCCCCCCCOCC1CNc2nc(N)nc(O)c2N1` (configuration not stated) showed a Relative velocity of 48%. In the case of `COCC1CNc2nc(N)nc(O)c2N1` (configuration not stated), the Relative velocity is reported as 126%. `CCOCC1CNc2nc(N)nc(O)c2N1` (configuration not stated) gave a Relative velocity of 154%.

What follows are molecules tested on dihydropteridine reductase (assay: Tested in isolated enzyme assay for its cofactor activity against dihydropteridine reductase expressed as Michaelis-Menten constant).
With `CCCCOCC1CNc2nc(N)nc(O)c2N1` (configuration not stated) the Km was 3 µM. `CC1CNc2nc(N)[nH]c(=O)c2N1` (configuration not stated) showed a Km of 13 µM. Work on `CCCOCC1CNc2nc(N)nc(O)c2N1` (configuration not stated) yielded a Km of 2 µM. With `CC(C)(C)OCC1CNc2nc(N)nc(O)c2N1` (configuration not stated) the Km was 5 µM. `CC(O)C(O)C1CNc2nc(N)nc(O)c2N1` (configuration not stated) showed a Km of 2 µM. With `CC(C)OCC1CNc2nc(N)nc(O)c2N1` (configuration not stated) the Km was 4 µM. `COCC1CNc2nc(N)nc(O)c2N1` (configuration not stated) gave a Km of 9 µM. Work on `CCOCC1CNc2nc(N)nc(O)c2N1` (configuration not stated) yielded a Km of 6 µM.

Each molecule was assayed on dihydropteridine reductase (assay: Tested in isolated enzyme assay for its cofactor activity against dihydropteridine reductase expressed as Michaelis-Menten constant (calculated in the presence of platinum catalyst)).
For `CC1(C)CNc2nc(N)nc(O)c2N1`, the Km was 260 µM.
